{"data": "Measured values collected from several papers", "PKM": "Pyruvate kinase PKM (PKM, Homo sapiens, UniProt P14618)", "HTR6": "5-hydroxytryptamine receptor 6 (HTR6, Homo sapiens, UniProt P50406)", "OR5K1": "OR5K1 (Homo sapiens, UniProt Q8NHB7)", "STAT3": "Signal transducer and activator of transcription 3 (STAT3, Homo sapiens, UniProt P40763)", "HTR7": "5-hydroxytryptamine receptor 7 (HTR7, Homo sapiens, UniProt P34969)", "CDK2": "Cyclin-dependent kinase 2 (CDK2, Homo sapiens, UniProt P24941)", "note": "Each line is one published result; the experiments were not run side by side."}
{"Structure (SMILES)": "Cc1ccc(NS(=O)(=O)c2ccc3c(c2)CCC(=O)N3)cc1F", "target": "PKM", "test": "enzyme activity, activator", "endpoint": "AC50", "result": "0.54 µM"}
{"Structure (SMILES)": "c1cncc(-c2cccc(Nc3nccc(NC4CCCCC4)n3)c2)c1", "target": "Serine/threonine-protein kinase D3 (PRKD3, Homo sapiens, UniProt O94806)", "test": "binding, competition with immobilised ligand", "endpoint": "Kd", "result": "1.7 µM"}
{"Structure (SMILES)": "Cc1nc2cc(OCCCCN3CCN(c4cccc(Cl)c4Cl)CC3)ccc2s1", "target": "HTR6", "test": "cell-free assay, radioligand", "endpoint": "Ki", "result": "0.72 µM"}
{"Structure (SMILES)": "Cc1ccc(NS(=O)(=O)c2cc3c(cc2Cl)CCC(=O)N3)cc1Cl", "target": "PKM", "test": "enzyme activity, activator", "endpoint": "AC50", "result": "0.09 µM"}
{"Structure (SMILES)": "Cc1cnc(C)cn1", "target": "OR5K1", "test": "cAMP, agonist", "endpoint": "EC50", "result": "> 1500 µM"}
{"Structure (SMILES)": "Cc1cc(C)c(S(=O)(=O)N(C)CC(=O)N(Cc2cc(C(C)(C)C)cc(C(C)(C)C)c2)c2ccc(C(=O)O)c(O)c2)c(C)c1", "target": "STAT3", "test": "ligand displacement, FP", "endpoint": "Ki", "result": "19.7 µM"}
{"Structure (SMILES)": "CN1CCC(=C2c3ccccc3C=Cc3ccccc32)CC1", "target": "HTR7", "test": "ligand displacement, radioligand", "setting": "cell membranes", "endpoint": "Ki", "result": "0.024 µM"}
{"Structure (SMILES)": "Cc1ccc(NS(=O)(=O)c2cc3c(cc2Cl)NC(=O)CO3)cc1C", "target": "PKM", "test": "enzyme activity, activator", "endpoint": "AC50", "result": "0.26 µM"}
{"Structure (SMILES)": "CN1CCN(C2=Nc3cscc3/C(=C/C#N)c3cscc32)CC1", "target": "HTR7", "test": "ligand displacement, radioligand", "setting": "cell membranes", "endpoint": "Ki", "result": "0.153 µM"}
{"Structure (SMILES)": "Nc1nc2c(ncn2[C@@H]2O[C@H](COP(=O)(O)OP(=O)(O)O)[C@@H](OP(=O)(O)OP(=O)(O)O)[C@H]2O)c(=O)[nH]1", "target": "Xanthine-guanine phosphoribosyltransferase (Escherichia coli, UniProt P0A9M5)", "test": "binding, ITC", "endpoint": "Kd", "result": "3.2 µM"}
{"Structure (SMILES)": "CCc1nccnc1CC", "target": "OR5K1 (Homo sapiens, UniProt Q8NHB7, A2T/T15M/Y193C)", "test": "cAMP, agonist", "endpoint": "EC50", "result": "499 µM"}
{"Structure (SMILES)": "C[C@H](NC(=O)CNC(=O)[C@@H]1CCCN1C(=O)[C@@H]1CCCN1C(=O)[C@H](C)NC(=O)[C@H](CCC(N)=O)NC(=O)CNC(=O)[C@@H]1CCCN1C(=O)[C@H](Cc1ccc(O)cc1)NC(=O)[C@H](C)NC(=O)CNC(=O)[C@@H]1CCCN1C(=O)[C@@H]1CCCN1C(=O)[C@H](C)NC(=O)[C@H](CCC(N)=O)NC(=O)CNC(=O)[C@@H]1CCCN1C(=O)[C@H](Cc1ccc(OP(=O)(O)O)cc1)NC(=O)[C@H](C)NC(=O)CN)C(=O)O", "target": "STAT3", "test": "binding, ITC", "setting": "pH 7.5", "endpoint": "Kd", "result": "~40 µM"}
{"Structure (SMILES)": "Cc1cnc(C)c(C)n1", "target": "OR5K1 (Homo sapiens, UniProt Q8NHB7, F62L)", "test": "cAMP, agonist", "endpoint": "EC50", "result": "376 µM"}
{"Structure (SMILES)": "Cc1cnc(-c2ccc(-c3ccc(NC(=O)Nc4c(F)cc(F)cc4F)cc3F)c3c2C(=O)NC3)[nH]1", "target": "Mitogen-activated protein kinase kinase kinase kinase 1 (MAP4K1, Homo sapiens, UniProt Q92918)", "test": "binding, competition with immobilised ligand", "endpoint": "Kd", "result": "0.0072 µM"}
{"Structure (SMILES)": "O=C(Nc1cc(C2CCCCC2)[nH]n1)c1ccc(Br)cc1", "target": "CDK2", "test": "binding, ITC", "endpoint": "Kd", "result": "> 100 µM"}
{"Structure (SMILES)": "CN(C)CCC=C1c2ccccc2CCc2ccccc21", "target": "HTR7", "test": "ligand displacement, radioligand", "setting": "cell membranes", "endpoint": "Ki", "result": "0.096 µM"}
{"Structure (SMILES)": "Cc1ccc(NS(=O)(=O)c2cc3c(cc2NC(C)C)NC(=O)CC3)cc1C", "target": "PKM", "test": "enzyme activity, activator", "endpoint": "AC50", "result": "0.57 µM"}
{"Structure (SMILES)": "CC(=O)N=S(=O)(O)c1ccc(N/C=C2\\C(=O)Nc3ccc4ncsc4c32)cc1", "target": "CDK2", "test": "binding, ITC", "endpoint": "Kd", "result": "0.194 µM"}
{"Structure (SMILES)": "CC(C)[C@@H](CC[C@@H](C)[C@H]1CC[C@H]2[C@@H]3[C@H](O)C[C@H]4C[C@@H](NCCCNCCCCNCCCN)CC[C@]4(C)[C@H]3CC[C@]12C)OS(=O)(=O)O", "target": "Receptor-type tyrosine-protein phosphatase C (PTPRC, Homo sapiens, UniProt P08575)", "test": "enzyme activity, inhibitor", "endpoint": "Ki", "result": "18 µM"}
{"Structure (SMILES)": "Cc1nc2n(c(=O)c1CCN1CCC(c3noc4cc(F)ccc34)CC1)CCCC2O (stereo not shown)", "target": "HTR7", "test": "ligand displacement, radioligand", "setting": "cell membranes", "endpoint": "Ki", "result": "0.01 µM"}
{"Structure (SMILES)": "CNc1cc2c(cc1S(=O)(=O)Nc1ccc(C)c(C)c1)CCC(=O)N2", "target": "PKM", "test": "enzyme activity, activator", "endpoint": "AC50", "result": "0.44 µM"}
{"Structure (SMILES)": "CN(CC(=O)N(Cc1ccc2ccccc2c1)c1ccc(C(=O)O)c(O)c1)S(=O)(=O)c1c(F)c(F)c(F)c(F)c1F", "target": "STAT3", "test": "ligand displacement, FP", "endpoint": "Ki", "result": "32.5 µM"}
{"Structure (SMILES)": "Cc1ccc(NS(=O)(=O)c2cc3c(cc2N[C@H](C)CO)NC(=O)CC3)cc1C", "target": "PKM", "test": "enzyme activity, activator", "endpoint": "AC50", "result": "0.88 µM"}
{"Structure (SMILES)": "COc1cccc(OC)c1NS(=O)(=O)c1ccc(N/C=C2\\C(=O)Nc3ccc4ncsc4c32)cc1", "target": "CDK2", "test": "binding", "endpoint": "Kd", "result": "0.179 µM"}
{"Structure (SMILES)": "CC(=O)N[C@H](C(=O)N[C@@H](CC(N)=O)C(=O)N[C@@H](CCCCN)C(=O)N1CCC[C@H]1C(=O)N[C@@H](CC(C)C)C(=O)N1CCC[C@H]1C(=O)N1CCC[C@H]1C(=O)N[C@@H](CC(C)C)C(=O)N1CCC[C@H]1C(=O)N[C@H](C(=O)N[C@@H](C)C(N)=O)C(C)C)C(C)C", "target": "Tyrosine-protein kinase Fyn, SH3 (FYN, Homo sapiens, UniProt P06241)", "test": "binding, ITC", "setting": "pH 7", "endpoint": "Kd", "result": "23.9 µM"}
{"Structure (SMILES)": "C=Cc1cnccn1", "target": "OR5K1", "test": "cAMP, agonist", "endpoint": "EC50", "result": "> 1500 µM"}
{"Structure (SMILES)": "CCc1nc2cc(OCCCCN3CCC(c4cccc(Cl)c4Cl)CC3)ccc2s1", "target": "HTR6", "test": "cell-free assay, radioligand", "endpoint": "Ki", "result": "0.96 µM"}
{"Structure (SMILES)": "Cc1cc(NS(=O)(=O)c2cc3c(cc2F)NC(=O)CC3)ccc1Cl", "target": "PKM", "test": "enzyme activity, activator", "endpoint": "AC50", "result": "0.6 µM"}
{"Structure (SMILES)": "Cc1nccnc1C", "target": "OR5K1", "test": "cAMP, agonist", "endpoint": "EC50", "result": "> 1500 µM"}
{"Structure (SMILES)": "O=C1CCc2cc(S(=O)(=O)Nc3ccc4ncccc4c3)ccc2N1", "target": "PKM", "test": "enzyme activity, activator", "endpoint": "AC50", "result": "> 20 µM"}
{"Structure (SMILES)": "CC1=C(/C=C/C2=CCC[C@]3(C)[C@@H]([C@H](C)CCCC(C)(C)O)CC[C@@H]23)C[C@@H](O)CC1", "target": "Oxysterols receptor LXR-beta (NR1H2, Homo sapiens, UniProt P55055)", "test": "coactivator recruitment, agonist, TR-FRET", "endpoint": "EC50", "result": "0.01 to 0.1 µM"}
